The source of these data is ChEMBL document CHEMBL1137660, “Molecular and biochemical characterization of the chromosome-encoded class A beta-lactamase BCL-1 from Bacillus clausii” (Antimicrob Agents Chemother, 2007).

The structures appear in SMILES notation. ≈ marks a conversion by molar mass, not a printed value.

Broadly, the MIC is the lowest concentration found to suppress growth.

Common to all, as to assay type: functional
Experiment [1] relates to Escherichia coli. The experiment in a line: Antimicrobial activity against Escherichia coli BL21(DE3) by agar-dilution technique. The gist of the method:
(§1)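 MICs by agar dilution on Mueller-Hinton agar following CLSI recommendations. E. coli DH10B clone carries EcoRI-restricted B. clausii NR DNA in pJIM2246. BL21(DE3) carries blaBCL-1 in pET9a.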

Experiment [2] concerns Escherichia coli. The experiment in a line: Antimicrobial activity against Escherichia coli DH10B by agar-dilution technique. Particulars: K-12 substr. DH10B. The gist of the method:
as §1

The subject of experiment [3] is Shouchella clausii. The experiment is described as follows: Antimicrobial activity against Bacillus clausii ATCC 21537 by agar-dilution technique.
In experiment [4] the test system is Escherichia coli. The experiment in a line: Antimicrobial activity against Escherichia coli BL21(DE3) carrying pET9a expressing Bacillus clausii beta-lactamase BCL1 by agar-dilution technique.
Experiment [5] deals with Escherichia coli. The experiment is described as follows: Antimicrobial activity against Escherichia coli DH10B carrying pJIM2246 expressing Bacillus clausii NR beta-lactamase BCL1 by agar-dilution technique. The following applies: K-12 substr. DH10B.
Experiment [6] has as its system Shouchella clausii. The experiment is described as follows: Antimicrobial activity against Bacillus clausii NR expressing beta-lactamase BCL1 by agar-dilution technique.
Experiment [7] deals with Escherichia coli. The experiment is described as follows: Antimicrobial activity against Escherichia coli BL21(DE3) carrying pET9a expressing Bacillus clausii beta-lactamase BCL1 by agar-dilution technique in presence of beta-lactamase inhibitor clavulanic acid. The gist of the method: as §1
The subject of experiment [8] is Shouchella clausii. The experiment in a line: Antimicrobial activity against Bacillus clausii ATCC 21537 by agar-dilution technique in presence of beta-lactamase inhibitor clavulanic acid. The gist of the method:
as §1

Experiment [9] has as its system Shouchella clausii. The experiment is described as follows: Antimicrobial activity against Bacillus clausii NR expressing beta-lactamase BCL1 by agar-dilution technique in presence of beta-lactamase inhibitor clavulanic acid. The gist of the method: as §1
Experiment [10] relates to Escherichia coli. The experiment is described as follows: Antimicrobial activity against Escherichia coli BL21(DE3) by agar-dilution technique in presence of beta-lactamase inhibitor clavulanic acid. The gist of the method:
as §1

Experiment [11] has as its system Escherichia coli. The experiment is described as follows: Antimicrobial activity against Escherichia coli DH10B carrying pJIM2246 expressing Bacillus clausii NR beta-lactamase BCL1 by agar-dilution technique in presence of beta-lactamase inhibitor clavulanic acid. Particulars: K-12 substr. DH10B. The gist of the method:
as §1

In experiment [12] the test system is Escherichia coli. The experiment in a line: Antimicrobial activity against Escherichia coli DH10B by agar-dilution technique in presence of beta-lactamase inhibitor clavulanic acid. Particulars: K-12 substr. DH10B. The gist of the method:
as §1

In experiment [13] the test system is Escherichia coli. The experiment is described as follows: Antimicrobial activity against Escherichia coli BL21(DE3) by agar-dilution technique in presence of beta-lactamase inhibitor Tazobactam. The gist of the method:
as §1

In experiment [14] the test system is Shouchella clausii. The experiment is described as follows: Antimicrobial activity against Bacillus clausii NR expressing beta-lactamase BCL1 by agar-dilution technique in presence of beta-lactamase inhibitor Tazobactam. The gist of the method: as §1
The test system of experiment [15] is Escherichia coli. The experiment is described as follows: Antimicrobial activity against Escherichia coli BL21(DE3) carrying pET9a expressing Bacillus clausii beta-lactamase BCL1 by agar-dilution technique in presence of beta-lactamase inhibitor Tazobactam. The gist of the method: as §1
Experiment [16] has as its system Escherichia coli. The experiment in a line: Antimicrobial activity against Escherichia coli DH10B carrying pJIM2246 expressing Bacillus clausii NR beta-lactamase BCL1 by agar-dilution technique in presence of beta-lactamase inhibitor Tazobactam. The following applies: K-12 substr. DH10B. The gist of the method:
as §1

The subject of experiment [17] is Escherichia coli. The experiment in a line: Antimicrobial activity against Escherichia coli DH10B by agar-dilution technique in presence of beta-lactamase inhibitor Tazobactam. Particulars: K-12 substr. DH10B. The gist of the method: as §1
Experiment [18] concerns Shouchella clausii. The experiment is described as follows: Antimicrobial activity against Bacillus clausii ATCC 21537 by agar-dilution technique in presence of beta-lactamase inhibitor Tazobactam. The gist of the method: as §1

In the case of `CO/N=C(\C(=O)N[C@@H]1C(=O)N2C(C(=O)[O-])=C(C[N+]3(C)CCCC3)CS[C@H]12)c1csc(N)n1`, in the experiment on Escherichia coli [1], the MIC was found to be 0.06 µg/mL (≈ 0.125 µM).

Take `CC(=O)OCC1=C(C(=O)O)N2C(=O)[C@@H](NC(=O)Cc3cccs3)[C@H]2SC1` [CEPHALOTHIN]: the MIC in the experiment on Escherichia coli [2] was found to be 4 µg/mL (≈ 10.1 µM); against Shouchella clausii [3], 8 µg/mL (≈ 20.2 µM); against Escherichia coli [1] it was 1 µg/mL (≈ 2.52 µM); against Escherichia coli [4], 16 µg/mL (≈ 40.4 µM); against Escherichia coli [5], 64 µg/mL (≈ 161 µM); in the experiment with Shouchella clausii [6] it was 8 µg/mL (≈ 20.2 µM).

On to `CO[C@@]1(NC(=O)Cc2cccs2)C(=O)N2C(C(=O)O)=C(COC(N)=O)CS[C@@H]21` [CEFOXITIN], for which the MIC against Escherichia coli [2] turned out to be 8 µg/mL (≈ 18.7 µM); against Shouchella clausii [3], 16 µg/mL (≈ 37.4 µM); in the experiment on Escherichia coli [1], 0.5 µg/mL (≈ 1.17 µM); with Escherichia coli [4] it was 2 µg/mL (≈ 4.68 µM); against Escherichia coli [5], 16 µg/mL (≈ 37.4 µM); in the experiment with Shouchella clausii [6], 32 µg/mL (≈ 74.9 µM).

In the case of `CC1(C)S[C@@H]2[C@H](NC(=O)[C@H](N)c3ccc(O)cc3)C(=O)N2[C@H]1C(=O)O` [AMOXICILLIN], the MIC in the experiment with Escherichia coli [7] came out at 2 µg/mL; with Shouchella clausii [8] (read-out: MIC) it was 120 µg/mL; against Escherichia coli [2], 8 µg/mL (≈ 21.9 µM); against Shouchella clausii [3], 1 µg/mL (≈ 2.74 µM); with Escherichia coli [1] it was 1 µg/mL (≈ 2.74 µM); with Shouchella clausii [9], 0.12 µg/mL. Besides, the MIC in the experiment on Escherichia coli [10] came out at 1 µg/mL; in the experiment with Escherichia coli [11], 32 µg/mL; against Shouchella clausii [6], 0.5 µg/mL (≈ 1.37 µM); with Escherichia coli [12], 4 µg/mL.

Take `CO[C@@]1(NC(=O)C(C(=O)O)c2ccc(O)cc2)C(=O)N2C(C(=O)O)=C(CSc3nnnn3C)CO[C@@H]21` (some centres not stated) [MOXALACTAM]: the MIC came to 0.25 µg/mL (≈ 0.48 µM) with Escherichia coli [2]; 0.25 µg/mL (≈ 0.48 µM) against Shouchella clausii [3]; 0.25 µg/mL (≈ 0.48 µM) in the experiment with Escherichia coli [1]; 0.25 µg/mL (≈ 0.48 µM) against Escherichia coli [4]; 0.25 µg/mL (≈ 0.48 µM) with Escherichia coli [5]; 64 µg/mL (≈ 123 µM) with Shouchella clausii [6].

Take `CC(C)(O/N=C(\C(=O)N[C@@H]1C(=O)N2C(C(=O)[O-])=C(C[n+]3ccccc3)CS[C@H]12)c1csc(N)n1)C(=O)O` [CEFTAZIDIME]: the MIC was 0.06 µg/mL with Escherichia coli [7]; 0.12 µg/mL (≈ 0.22 µM) against Escherichia coli [2]; 0.06 µg/mL (≈ 0.11 µM) against Escherichia coli [1]; 0.12 µg/mL (≈ 0.22 µM) in the experiment with Escherichia coli [4]; 0.5 µg/mL (≈ 0.915 µM) against Escherichia coli [5]; 0.06 µg/mL in the experiment with Escherichia coli [10]. The MIC in the experiment on Escherichia coli [11] worked out at 0.5 µg/mL; with Escherichia coli [12], 0.12 µg/mL.

For `O=C(Cc1cccs1)N[C@@H]1C(=O)N2C(C(=O)[O-])=C(C[n+]3ccccc3)CS[C@H]12` [CEPHALORIDINE], the MIC against Escherichia coli [2] was found to be 0.12 µg/mL (≈ 0.289 µM); in the experiment with Escherichia coli [1], 0.06 µg/mL (≈ 0.144 µM); against Escherichia coli [4], 0.06 µg/mL (≈ 0.144 µM); with Escherichia coli [5], 0.12 µg/mL (≈ 0.289 µM).

Regarding `CC1(C)S[C@@H]2[C@H](NC(=O)[C@H](C(=O)O)c3ccsc3)C(=O)N2[C@H]1C(=O)O` [TICARCILLIN], the MIC turned out to be 8 µg/mL (≈ 20.8 µM) with Escherichia coli [2], 8 µg/mL (≈ 20.8 µM) with Shouchella clausii [3], 1 µg/mL (≈ 2.6 µM) against Escherichia coli [1] and 8 µg/mL (≈ 20.8 µM) against Shouchella clausii [6].

`CO/N=C(\C(=O)N[C@@H]1C(=O)N2C(C(=O)O)=C(CSc3nc(=O)c(O)nn3C)CS[C@H]12)c1csc(N)n1` [CEFTRIAXONE]: the MIC in the experiment with Escherichia coli [2], with Escherichia coli [1], against Escherichia coli [4] and against Escherichia coli [5] was 0.06 µg/mL (≈ 0.108 µM) in each case.

Regarding `CO/N=C(\C(=O)N[C@@H]1C(=O)N2C(C(=O)O)=C(COC(C)=O)CS[C@H]12)c1csc(N)n1` [CEFOTAXIME], the minimal inhibitory concentration (MIC) was found to be 0.06 µg/mL in the experiment on Escherichia coli [7]; 16 µg/mL in the experiment with Shouchella clausii [8]; 0.06 µg/mL (≈ 0.132 µM) against Escherichia coli [2]; 16 µg/mL (≈ 35.1 µM) in the experiment on Shouchella clausii [3]; 0.06 µg/mL (≈ 0.132 µM) against Escherichia coli [1]; 16 µg/mL with Shouchella clausii [9]. For the same compound, the minimal inhibitory concentration (MIC) with Escherichia coli [4] was 0.06 µg/mL (≈ 0.132 µM); in the experiment with Escherichia coli [5], 0.12 µg/mL (≈ 0.263 µM); in the experiment with Escherichia coli [10] it was 0.06 µg/mL; in the experiment on Escherichia coli [11] it was 0.06 µg/mL; with Shouchella clausii [6], 16 µg/mL (≈ 35.1 µM); with Escherichia coli [12] it was 0.06 µg/mL.

`C[C@@H](O)[C@H]1C(=O)N2C(C(=O)O)=C(SCCNC=N)C[C@H]12` [IMIPENEM ANHYDROUS] displayed an MIC in the experiment on Shouchella clausii [6] of 0.25 µg/mL (≈ 0.835 µM).

For the compound `CC1(C)S[C@@H]2[C@H](NC(=O)Cc3ccccc3)C(=O)N2[C@H]1C(=O)O` [PENICILLIN G], the MIC came to 32 µg/mL (≈ 95.7 µM) in the experiment with Escherichia coli [2], 0.5 µg/mL (≈ 1.5 µM) in the experiment with Shouchella clausii [3], 2 µg/mL (≈ 5.98 µM) against Escherichia coli [1] and 0.5 µg/mL (≈ 1.5 µM) in the experiment on Shouchella clausii [6].

For `CO/N=C(\C(=O)N[C@@H]1C(=O)N2C(C(=O)[O-])=C(C[n+]3cccc4c3CCC4)CS[C@H]12)c1csc(N)n1` [CEFPIROME], the MIC amounted to 0.06 µg/mL with Escherichia coli [7]; 8 µg/mL with Shouchella clausii [8]; 0.06 µg/mL (≈ 0.117 µM) against Escherichia coli [2]; 0.06 µg/mL (≈ 0.117 µM) with Escherichia coli [1]; 8 µg/mL in the experiment on Shouchella clausii [9]; 0.5 µg/mL (≈ 0.972 µM) against Escherichia coli [4]. The MIC worked out at 0.12 µg/mL (≈ 0.233 µM) with Escherichia coli [5], 0.06 µg/mL with Escherichia coli [10], 0.06 µg/mL with Escherichia coli [11] and 0.06 µg/mL in the experiment with Escherichia coli [12].

As to `CCN1CCN(C(=O)N[C@@H](C(=O)N[C@@H]2C(=O)N3[C@@H]2SC(C)(C)[C@@H]3C(=O)O)c2ccccc2)C(=O)C1=O` [PIPERACILLIN], the MIC against Escherichia coli [2] turned out to be 4 µg/mL (≈ 7.73 µM); against Shouchella clausii [3] it was 16 µg/mL (≈ 30.9 µM); in the experiment with Escherichia coli [1], 1 µg/mL (≈ 1.93 µM); in the experiment with Escherichia coli [13], 0.5 µg/mL; in the experiment with Shouchella clausii [14] it was 8 µg/mL; in the experiment on Escherichia coli [4], 32 µg/mL (≈ 61.8 µM). The MIC in the experiment with Escherichia coli [5] stood at 8 µg/mL (≈ 15.5 µM); in the experiment with Escherichia coli [15], 0.5 µg/mL; with Shouchella clausii [6] it was 16 µg/mL (≈ 30.9 µM); with Escherichia coli [16], 2 µg/mL; in the experiment with Escherichia coli [17], 4 µg/mL; in the experiment on Shouchella clausii [18] it was 8 µg/mL.

On to `CO/N=C(\C(=O)N[C@@H]1C(=O)N2C(C(=O)O)=C(COC(N)=O)CS[C@H]12)c1ccco1` [CEFUROXIME], for which the MIC worked out at 8 µg/mL (≈ 18.9 µM) with Escherichia coli [2], 0.5 µg/mL (≈ 1.18 µM) in the experiment with Escherichia coli [1], 2 µg/mL (≈ 4.71 µM) in the experiment with Escherichia coli [4] and 16 µg/mL (≈ 37.7 µM) in the experiment on Escherichia coli [5].
